The test system of this test is RBL-2H3. Kind of test: Inhibition of IgE receptor/FcERI mediated leukotriene release from rat RBL-2H3 cells. Type of test: functional, cell-based. In outline: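 RBL-2H3 rat mast cells were sensitized with monoclonal anti-DNP IgE ([…]) for 1 h at 37 °C, washed to remove unbound IgE, and overlaid with PIPES-buffered saline containing 1 mM CaCl2. Cells were preincubated with compound or vehicle, then challenged with 20 ng/mL DNP-BSA for 30 min at 37 °C and centrifuged at 200g for 10 min at 4 °C. LTC4 was measured in cell-free supernatants and reported as IC50.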
For `S=C(NCCc1c[nH]c2ccccc12)Nc1ccc(Br)cn1`, the IC50 was found to be 6.1 µM.
On to `CCOC(=O)Cc1csc(/N=C(\S)N[C@H](C)c2cccc3ccccc23)n1`, for which half-maximal inhibition (IC50) required 0.002 µM.
The figure for `Cc1ccc(N/C(S)=N/[C@H](C)c2cccc3ccccc23)nc1` is 0.005 µM.
`C[C@H](/N=C(\S)Nc1nccs1)c1cccc2ccccc12` came in with an IC50 of over 100 µM.
On to `Cc1cccc(N/C(S)=N/[C@@H](C)c2cccc3ccccc23)n1`, for which the IC50 came out at 1.6 µM.
For `C[C@@H](/N=C(\S)Nc1ccccn1)c1cccc2ccccc12`, the IC50 is over 100 µM.
For `C[C@@H](/N=C(\S)Nc1nccs1)c1cccc2ccccc12` the value was over 100 µM; for `Cc1ccc(N/C(S)=N/[C@@H](C)c2cccc3ccccc23)nc1`, over 100 µM; for `Cc1cc(C)nc(N/C(S)=N/[C@H](C)c2cccc3ccccc23)c1`, over 100 µM.
In turn, `C[C@H](/N=C(\S)Nc1ccccn1)c1cccc2ccccc12` came in with an IC50 of over 100 µM.
For the molecule `Oc1ccc(CC/N=C(\S)Nc2ccc(Br)cn2)cc1`, the IC50 was 16.8 µM.
Molecule `C[C@H](/N=C(\S)Nc1nc2ccccc2s1)c1cccc2ccccc12` returned an IC50 of over 100 µM.
Turning to `S=C(NCCc1c[nH]c2ccccc12)Nc1ccc(Cl)cn1`, the IC50 stood at 4.9 µM.
The figure for `C[C@H](/N=C(\S)Nc1ccc(Br)cn1)c1cccc2ccccc12` is over 100 µM; for `C[C@@H](/N=C(\S)Nc1ccc(Cl)cn1)c1cccc2ccccc12` it is over 100 µM.
For `Cc1csc(N/C(S)=N/[C@@H](C)c2cccc3ccccc23)n1` the value was 83.2 µM.
In turn, `C[C@@H](/N=C(\S)Nc1nc2ccccc2s1)c1cccc2ccccc12` gave a half-inhibitory concentration (IC50) of 18.9 µM.
`Cc1cccc2sc(N/C(S)=N/[C@H](C)c3cccc4ccccc34)nc12` had an IC50 of over 100 µM.
With `Oc1ccc(CC/N=C(\S)Nc2ccccn2)cc1`, the concentration for half-maximal inhibition (IC50) stood at 8.5 µM.
For `Oc1ccc(CC/N=C(\S)Nc2ccc(Cl)cn2)cc1` the value was 12.6 µM; for `COc1ccc2nc(/N=C(\S)N[C@H](C)c3cccc4ccccc34)sc2c1`, over 100 µM; for `Cc1csc(N/C(S)=N/[C@H](C)c2cccc3ccccc23)n1`, 25.9 µM.
`Cc1cc(C)nc(N/C(S)=N/[C@@H](C)c2cccc3ccccc23)c1` returned an IC50 of over 100 µM.
`COc1cc2ncnc(Nc3cc(Br)c(O)c(Br)c3)c2cc1OC`: the IC50 turned out to be 6.8 µM.
Regarding `Cc1cccc2sc(N/C(S)=N/[C@@H](C)c3cccc4ccccc34)nc12`, the IC50 is over 100 µM.
For `CCOC(=O)Cc1csc(/N=C(\S)N[C@@H](C)c2cccc3ccccc23)n1` the value was 0.002 µM.

Values taken from ChEMBL document CHEMBL1136558, “Inhibition of mast cell leukotriene release by thiourea derivatives” (Bioorg Med Chem Lett, 2003).
